ChEMBL document CHEMBL5724801, “EUbOPEN Chemogenomics Library - Multiplex” (2024)
Several values for one entry are separate records, joined by “and”; a condition that tells them apart may be missing. Equal values may be shown once.

Tested on: U2OS
Experiment: Multiplex assay against U2OS
Assay type: toxicity, cell-based
Settings: human
In short: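 At seeding, live cells were stained with Hoechst33342, BioTracker Green Microtubule Cytoskeleton Dye, MitoTracker Red and Annexin V Alexa Fluor 680. After compound addition they were imaged on a CQ1 microscope at 37°C and 5% CO2, and CellPathfinder machine-learning gating sorted them into Hoechst high-intensity objects or normal cells, with normal cells further split into healthy, pyknosed or fragmented nuclei and pyknosed cells into mitotic or apoptotic. Tubulin, mitochondrial-mass and membrane-permeability phenotypes are given as per cents of cells with healthy nuclei.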

[1] = 12 h, 1 µM, compound concentration 1 uM
[2] = 12 h, 10 µM, compound concentration 10 uM
[3] = 24 h, 1 µM, compound concentration 1 uM
[4] = 24 h, 10 µM, compound concentration 10 uM
[5] = 48 h, 1 µM, compound concentration 1 uM
[6] = 48 h, 10 µM, compound concentration 10 uM

CN(C)C(=O)Cn1cc(-c2ccc(-c3cncc4ccccc34)cc2)cn1
Population Apoptotic (%) [1]: 68% and 69%
Population Fragmented Nuclei (%) [1]: 22% and 18%
Population Healthy Nuclei (%) [1]: 68% and 69%
Population Hoechst High Intensity Objects (%) [1]: 3% and 0%
Population Membrane Permeable-Phenotype (%) [1]: 8% and 6%
Population Mitochondria Different-Phenotype (%) [1]: 4% and 2%
Population Mitotic Cells (%) [1]: 31% and 30%
Population Normal (%) [1]: 96% and 99%
Population Pyknosed Nuclei (%) [1]: 9% and 11%
Population Tubulin-Different-Phenotype (%) [1]: 5% and 3%
Total Cell Count [1]: 240 and 110
Population Apoptotic (%) [2]: 66% and 100%
Population Fragmented Nuclei (%) [2]: 21% and 18%
Population Healthy Nuclei (%) [2]: 67% and 75%
Population Hoechst High Intensity Objects (%) [2]: 5% and 3%
Population Membrane Permeable-Phenotype (%) [2]: 20% and 22%
Population Mitochondria Different-Phenotype (%) [2]: 12% and 19%
Population Normal (%) [2]: 94% and 96%
Population Pyknosed Nuclei (%) [2]: 10% and 5%
Population Tubulin-Different-Phenotype (%) [2]: 14% and 23%
Total Cell Count [2]: 205 and 98
Population Apoptotic (%) [3]: 100% and 90%
Population Fragmented Nuclei (%) [3]: 21% and 15%
Population Healthy Nuclei (%) [3]: 69% and 76%
Population Hoechst High Intensity Objects (%) [3]: 3% and 1%
Population Membrane Permeable-Phenotype (%) [3]: 5% and 8%
Population Mitochondria Different-Phenotype (%) [3]: 2% and 6%
Population Mitotic Cells (%) [3]: 0% and 9%
Population Normal (%) [3]: 96% and 98%
Population Pyknosed Nuclei (%) [3]: 8%
Population Tubulin-Different-Phenotype (%) [3]: 4%
Total Cell Count [3]: 278 and 127
Population Apoptotic (%) [4]: 54% and 80%
Population Fragmented Nuclei (%) [4]: 25% and 11%
Population Healthy Nuclei (%) [4]: 64% and 84%
Population Hoechst High Intensity Objects (%) [4]: 3% and 2%
Population Membrane Permeable-Phenotype (%) [4]: 19% and 16%
Population Mitochondria Different-Phenotype (%) [4]: 9% and 15%
Population Mitotic Cells (%) [4]: 45% and 20%
Population Normal (%) [4]: 96% and 97%
Population Pyknosed Nuclei (%) [4]: 9% and 4%
Population Tubulin-Different-Phenotype (%) [4]: 10% and 14%
Total Cell Count [4]: 244 and 110
Population Apoptotic (%) [5]: 87% and 88%
Population Fragmented Nuclei (%) [5]: 18% and 20%
Population Healthy Nuclei (%) [5]: 69% and 67%
Population Hoechst High Intensity Objects (%) [5]: 2% and 3%
Population Membrane Permeable-Phenotype (%) [5]: 6% and 12%
Population Mitochondria Different-Phenotype (%) [5]: 3% and 9%
Population Mitotic Cells (%) [5]: 12% and 11%
Population Normal (%) [5]: 97% and 96%
Population Pyknosed Nuclei (%) [5]: 12% and 11%
Population Tubulin-Different-Phenotype (%) [5]: 4% and 9%
Total Cell Count [5]: 333 and 163
Population Apoptotic (%) [6]: 74% and 92%
Population Fragmented Nuclei (%) [6]: 22% and 21%
Population Healthy Nuclei (%) [6]: 62% and 68%
Population Hoechst High Intensity Objects (%) [6]: 2%
Population Membrane Permeable-Phenotype (%) [6]: 15% and 20%
Population Mitochondria Different-Phenotype (%) [6]: 8% and 14%
Population Normal (%) [6]: 97%
Population Pyknosed Nuclei (%) [6]: 14% and 9%
Population Tubulin-Different-Phenotype (%) [6]: 8% and 16%
Total Cell Count [6]: 302 and 149

Cc1cccc(NC(=O)CN2CCC(c3ccccn3)CC2)c1.Cl.Cl
Population Apoptotic (%) [1]: 90% and 57%
Population Fragmented Nuclei (%) [1]: 27% and 17%
Population Healthy Nuclei (%) [1]: 67% and 76%
Population Hoechst High Intensity Objects (%) [1]: 1% and 0%
Population Membrane Permeable-Phenotype (%) [1]: 5% and 4%
Population Mitochondria Different-Phenotype (%) [1]: 2%
Population Normal (%) [1]: 98% and 99%
Population Pyknosed Nuclei (%) [1]: 5% and 6%
Population Tubulin-Different-Phenotype (%) [1]: 3%
Total Cell Count [1]: 208 and 111
Population Apoptotic (%) [2]: 72% and 66%
Population Fragmented Nuclei (%) [2]: 34% and 21%
Population Healthy Nuclei (%) [2]: 55% and 70%
Population Hoechst High Intensity Objects (%) [2]: 2% and 1%
Population Membrane Permeable-Phenotype (%) [2]: 8% and 12%
Population Mitochondria Different-Phenotype (%) [2]: 6% and 7%
Population Mitotic Cells (%) [2]: 27% and 33%
Population Normal (%) [2]: 97% and 98%
Population Pyknosed Nuclei (%) [2]: 10% and 8%
Population Tubulin-Different-Phenotype (%) [2]: 3% and 9%
Total Cell Count [2]: 216 and 111
Population Apoptotic (%) [3]: 76% and 73%
Population Fragmented Nuclei (%) [3]: 22% and 21%
Population Healthy Nuclei (%) [3]: 70% and 67%
Population Hoechst High Intensity Objects (%) [3]: 3% and 0%
Population Membrane Permeable-Phenotype (%) [3]: 5% and 7%
Population Mitochondria Different-Phenotype (%) [3]: 3% and 4%
Population Mitotic Cells (%) [3]: 23% and 26%
Population Normal (%) [3]: 96% and 99%
Population Pyknosed Nuclei (%) [3]: 7% and 11%
Population Tubulin-Different-Phenotype (%) [3]: 3% and 5%
Total Cell Count [3]: 249 and 135
Population Apoptotic (%) [4]: 85% and 75%
Population Fragmented Nuclei (%) [4]: 32% and 20%
Population Healthy Nuclei (%) [4]: 55% and 73%
Population Hoechst High Intensity Objects (%) [4]: 3% and 2%
Population Membrane Permeable-Phenotype (%) [4]: 6% and 17%
Population Mitochondria Different-Phenotype (%) [4]: 3% and 5%
Population Mitotic Cells (%) [4]: 14% and 25%
Population Normal (%) [4]: 96% and 97%
Population Pyknosed Nuclei (%) [4]: 11% and 6%
Population Tubulin-Different-Phenotype (%) [4]: 2% and 10%
Total Cell Count [4]: 243 and 131
Population Apoptotic (%) [5]: 82% and 94%
Population Fragmented Nuclei (%) [5]: 18% and 17%
Population Healthy Nuclei (%) [5]: 72%
Population Hoechst High Intensity Objects (%) [5]: 2% and 3%
Population Membrane Permeable-Phenotype (%) [5]: 6% and 2%
Population Mitochondria Different-Phenotype (%) [5]: 3%
Population Normal (%) [5]: 97% and 96%
Population Pyknosed Nuclei (%) [5]: 8% and 10%
Population Tubulin-Different-Phenotype (%) [5]: 3% and 2%
Total Cell Count [5]: 341 and 182
Population Apoptotic (%) [6]: 96% and 83%
Population Fragmented Nuclei (%) [6]: 29% and 19%
Population Healthy Nuclei (%) [6]: 60% and 74%
Population Hoechst High Intensity Objects (%) [6]: 3%
Population Membrane Permeable-Phenotype (%) [6]: 6% and 10%
Population Mitochondria Different-Phenotype (%) [6]: 6% and 4%
Population Normal (%) [6]: 96%
Population Pyknosed Nuclei (%) [6]: 9% and 6%
Population Tubulin-Different-Phenotype (%) [6]: 3% and 4%
Total Cell Count [6]: 303 and 198
